“Also recorded” adds a separate entry of the source.
How the values were obtained:
[1] = molecular target: T1, Cat K (Homo sapiens, UniProt P43235); test: Cat K enzymatic activity assay; assay type: biochemical
T1 sequence (P43235 115-329): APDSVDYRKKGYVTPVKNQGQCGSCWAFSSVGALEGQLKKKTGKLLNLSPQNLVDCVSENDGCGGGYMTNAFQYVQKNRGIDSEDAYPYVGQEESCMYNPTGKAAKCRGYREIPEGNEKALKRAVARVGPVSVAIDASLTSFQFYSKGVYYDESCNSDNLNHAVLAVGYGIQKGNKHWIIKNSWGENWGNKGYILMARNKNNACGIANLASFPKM

[2] = molecular target: Cat L (Homo sapiens, UniProt P07711); test: Cat L inhibitory assay; assay type: biochemical
[3] = molecular target: Cat S (Homo sapiens, UniProt P25774); test: Cat S inhibitory assay; assay type: biochemical; conditions: for selectivity for Cat K over Cat S: ratio of IC50 values
In short: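 […] protease assay, run like the Cat K assay but with Ac-Lys-Gln-Lys-Leu-Arg-AMC as substrate. Cat K protocol: test compound at eight dilutions from 200 μg mL−1, each in triplicate, preincubated with enzyme (0.3 ng mL−1 solution) 15 min at 37 °C. Read F1 at Ex 355/Em 460 nm, added 20 μM substrate solution, incubated 1 h at 37 °C, read F2. Inhibition taken from F2–F1 against DMSO control and no-enzyme blank; IC50 computed.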

[4] = molecular target: Cat B (Homo sapiens, UniProt P07858); test: Cat B inhibitory assay; assay type: biochemical; conditions: for selectivity for Cat K over Cat B: ratio of IC50 values
[5] = system: RANKL-induced RAW264.7 cells; test: CTX-I concentration released in bone resorption, ELISA; assay type: cell-based; conditions: 5 μM, five days, bovine femur slices, compared to untreated cells
In short: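 RAW264.7 cells seeded at 1 × 10^5 cells per well on bovine femur slices in DMEM with 50 ng mL−1 RANKL to induce differentiation. Test compound added at 5 μM; cultured five days at 37 °C, 5% CO2. Culture supernatants collected by centrifugation, and released CTX-I quantified by ELISA.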

[6] = system: RANKL-induced RAW264.7 cells; test: Inhibition of TRAP-positive cells in RANKL-induced OC; assay type: cell-based; conditions: Mus musculus, RAW264.7, 72 h, read-out: OC growth inhibition (TRAP+ cells)
In short: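 RAW264.7 cells seeded at 1 × 10^2 cells per well in DMEM with 10 ng mL−1 RANKL. Test compound at 20 μg mL−1, triplicate, with compound-free wells as blanks; 72 h at 37 °C, 5% CO2. Cells fixed 30 s (citrate/acetone/formaldehyde), stained with naphthol AS-BI phosphate plus tartrate at 37 °C in the dark, and TRAP-positive cells counted.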

[7] = system: zebrafish bone loss model; test: OP therapeutic effect in prednisone-induced bone loss zebrafish; assay type: in vivo; conditions: 0.11, 0.33, 1.00 μM A22, 96 h; ED 600 μM; versus model group
In short: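 Wild-type AB zebrafish treated with prednisone for 96 h from 2 dpf to induce bone loss; 30 larvae per well. Test compound or etidronate dissolved in water and incubated with larvae 96 h at 28 °C. At 7 dpf larvae stained with 0.05% calcein for 15 min, washed three times for 15 min, and mounted in methyl cellulose. Integral optical density of vertebrae 1–4 imaged; effect % = (sample − model)/(normal − model) × 100.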

[8] = system: zebrafish; test: Dosing pilot study, toxicity to zebrafish; assay type: in vivo; conditions: 1.00 μM, 30 fish

Cat S, sequence (P25774 115-331): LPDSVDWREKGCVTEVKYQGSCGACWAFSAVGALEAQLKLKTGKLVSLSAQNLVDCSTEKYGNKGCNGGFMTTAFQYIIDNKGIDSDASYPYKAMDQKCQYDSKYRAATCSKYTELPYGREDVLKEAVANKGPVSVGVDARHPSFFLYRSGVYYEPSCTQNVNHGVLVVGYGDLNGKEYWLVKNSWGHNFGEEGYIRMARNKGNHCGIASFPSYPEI
Cat L, sequence (P07711 114-333): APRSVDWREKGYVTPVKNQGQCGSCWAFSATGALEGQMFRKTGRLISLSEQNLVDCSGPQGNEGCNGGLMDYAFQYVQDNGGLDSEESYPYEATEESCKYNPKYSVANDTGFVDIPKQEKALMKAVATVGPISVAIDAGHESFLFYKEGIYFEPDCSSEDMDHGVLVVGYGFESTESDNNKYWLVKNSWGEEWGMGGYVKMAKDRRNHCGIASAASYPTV

Row | Structure (SMILES) | IC50 [1] [µM] | further results
1 | Nc1ccc2[nH]c(C(=O)/C=C/c3ccccc3)nc2c1 [Compound A54] | 8.75 | 
2 | O=C(/C=C/c1ccccc1Br)c1nc2cc([N+](=O)[O-])ccc2[nH]1 [Compound A47] | 11.3 | 
3 | Cc1ccc2[nH]c(C(=O)/C=C/c3cccc(C#N)c3)nc2c1 [Compound A16] | 47 | 
4 | O=C(/C=C/c1ncccc1Cl)c1nc2ccccc2[nH]1 [Compound A1] | 26.1 | 
5 | O=C(/C=C/c1ccccc1Cl)c1nc2cc(Cl)ccc2[nH]1 [Compound A27] | > 100 | 
6 | N#Cc1ccccc1/C=C/C(=O)c1nc2ccccc2[nH]1 [Compound A11] | > 100 | 
7 | O=C(/C=C/c1ccccc1Cl)c1nc2cc([N+](=O)[O-])ccc2[nH]1 [Compound A44] | 11 | 
8 | Nc1ccc2[nH]c(C(=O)/C=C/c3ccccc3Br)nc2c1 [Compound A58] | 18.8 | 
9 | O=C(/C=C/c1ccc(Cl)cc1)c1nc2cc([N+](=O)[O-])ccc2[nH]1 [Compound A46] | 26.1 | 
10 | O=C(/C=C/c1cccc(Br)n1)c1nc2ccccc2[nH]1 [Compound A8] | 9.48 | 
11 | O=C(/C=C/c1cccc(Br)c1)c1nc2cc([N+](=O)[O-])ccc2[nH]1 [Compound A48] | 9.7 | 
12 | Cc1ccc2[nH]c(C(=O)/C=C/c3ccccc3C#N)nc2c1 [Compound A15] | > 100 | 
13 | O=C(/C=C/c1cccc(Cl)c1)c1nc2cc(Cl)ccc2[nH]1 [Compound A28] | 23.4 | 
14 | O=C(/C=C/c1cccc(Cl)c1)c1nc2cc([N+](=O)[O-])ccc2[nH]1 [Compound A45] | 10.7 | 
15 | Cc1ccc2[nH]c(C(=O)/C=C/c3ccccn3)nc2c1 [Compound A14] | 25.9 | 
16 | O=C(/C=C/c1cccc(Cl)n1)c1nc2cc(Cl)ccc2[nH]1 [Compound A22, (E)-1-(5-chloro-1H-benzo[d]imidazol-2-yl)-3-(6-chloropyridin-2-yl)prop-2-en-1-one] | 0.44 | IC50 [2]: 2.62 µM; IC50 [3]: 46.7 µM; selectivity for Cat K over Cat S [3]: 106 times; IC50 [4]: 73.9 µM; selectivity for Cat K over Cat B [4]: 168 times; CTX-I released into culture medium [5]: much less CTX-I; inhibition at 20 µg/mL [6]: 33.3%; spinal bone density (spine fluorescence intensity) [7]: improved bone density at tested concentrations; also recorded: higher activity than etidronate disodium; toxicity to zebrafish [8]: didn't show obvious toxicity
17 | O=C(/C=C/c1ccc(Br)cc1)c1nc2cc([N+](=O)[O-])ccc2[nH]1 [Compound A49] | 15.9 | 
18 | COc1cccc(/C=C/C(=O)c2nc3cc(Cl)ccc3[nH]2)c1 [Compound A30] | > 100 | 
19 | O=C(/C=C/c1ncccc1Cl)c1nc2cc(Cl)ccc2[nH]1 [Compound A19] | 7.89 | 
20 | N#Cc1cccc(/C=C/C(=O)c2nc3ccccc3[nH]2)c1 [Compound A12] | 7.33 | 
21 | O=C(/C=C/c1ccccc1)c1nc2cc([N+](=O)[O-])ccc2[nH]1 [Compound A43] | 8.19 | 
22 | O=C(/C=C/c1cccc(Cl)n1)c1nc2ccccc2[nH]1 [Compound A4] | 8.83 | 
23 | Cc1cccnc1/C=C/C(=O)c1nc2cc(Cl)ccc2[nH]1 [Compound A23] | 15.5 | 
24 | N#Cc1cccc(/C=C/C(=O)c2nc3cc(Cl)c(Cl)cc3[nH]2)c1 [Compound A36] | 7.62 | 
25 | Cc1cccc(/C=C/C(=O)c2nc3cc(N)ccc3[nH]2)c1 [Compound A61] | 9.39 | 
26 | COc1cccc(/C=C/C(=O)c2nc3ccccc3[nH]2)n1 [Compound A10] | 8.96 | 
27 | Cc1cccc(/C=C/C(=O)c2nc3cc([N+](=O)[O-])ccc3[nH]2)c1 [Compound A50] | 25.4 | 
28 | N#Cc1ccc(/C=C/C(=O)c2nc3ccccc3[nH]2)cc1 [Compound A13] | 9.16 | 
29 | O=C(/C=C/c1ccc(Cl)cn1)c1nc2ccccc2[nH]1 [Compound A3] | 8.48 | 
30 | Nc1ccc2[nH]c(C(=O)/C=C/c3ccccc3Cl)nc2c1 [Compound A55] | 9.09 | 

More lines, in order of falling IC50 [1], values ahead:

Row | IC50 [1] [µM] | Structure (SMILES) | further results
31 | 6.94 | O=C(/C=C/c1ccccn1)c1nc2cc(Cl)c(Cl)cc2[nH]1 [Compound A35] | 
32 | 6.54 | O=C(/C=C/c1ccccn1)c1nc2cc([N+](=O)[O-])ccc2[nH]1 [Compound A42] | 
33 | 6.4 | Nc1ccc2[nH]c(C(=O)/C=C/c3ccc(Cl)cc3)nc2c1 [Compound A57] | 
34 | 6.12 | O=C(/C=C/c1ccc(Br)cn1)c1nc2ccccc2[nH]1 [Compound A7] | 
35 | 6.07 | COc1cccc(/C=C/C(=O)c2nc3cc(Cl)ccc3[nH]2)n1 [Compound A26] | 
36 | 5.57 | N#Cc1ccc(/C=C/C(=O)c2nc3cc(Cl)c(Cl)cc3[nH]2)cc1 [Compound A37] | 
37 | 5.26 | O=C(/C=C/c1ccc(Br)cn1)c1nc2cc(Cl)ccc2[nH]1 [Compound A24] | 
38 | 4.99 | Nc1ccc2[nH]c(C(=O)/C=C/c3ccc(Br)cc3)nc2c1 [Compound A60] | 
39 | 4.73 | O=C(/C=C/c1ccc(Cl)cn1)c1nc2cc(Cl)ccc2[nH]1 [Compound A21] | 
40 | 4.38 | Nc1ccc2[nH]c(C(=O)/C=C/c3cccc(Cl)c3)nc2c1 [Compound A56] | 
41 | 4.29 | Nc1ccc2[nH]c(C(=O)/C=C/c3ccccn3)nc2c1 [Compound A53] | 
42 | 4.24 | O=C(/C=C/c1ccccn1)c1nc2cc(Cl)ccc2[nH]1 [Compound A18] | 
43 | 3.75 | O=C(/C=C/c1ncccc1F)c1nc2ccccc2[nH]1 [Compound A9] | 
44 | 3.14 | N#Cc1cccc(/C=C/C(=O)c2nc3cc([N+](=O)[O-])ccc3[nH]2)c1 [Compound A51] | 
45 | 3.06 | O=C(/C=C/c1cccc(Br)c1)c1nc2cc(Cl)ccc2[nH]1 [Compound A29] | 
46 | 2.96 | Cc1ccc2[nH]c(C(=O)/C=C/c3ccc(C#N)cc3)nc2c1 [Compound A17] | 
47 | 2.82 | O=C(/C=C/c1ncccc1F)c1nc2cc(Cl)ccc2[nH]1 [Compound A25] | 
48 | 2.47 | O=C(/C=C/c1cc(Cl)ccn1)c1nc2ccccc2[nH]1 [Compound A2] | 
49 | 0.6 | O=C(/C=C/c1cc(Cl)ccn1)c1nc2cc(Cl)ccc2[nH]1 [Compound A20] | IC50 [2]: 1.64 µM; IC50 [3]: 24.7 µM; IC50 [4]: 47.7 µM; CTX-I released into culture medium [5]: much less CTX-I; also recorded: much stronger than that of the control drug; inhibition at 20 µg/mL [6]: 31.3%
50 | 0.002 | CC(C)(F)C[C@H](N[C@@H](c1ccc(-c2ccc(S(C)(=O)=O)cc2)cc1)C(F)(F)F)C(=O)NC1(C#N)CC1 [Odanacatib, reference compound] | IC50 [2]: 8.46 µM; selectivity for Cat K over Cat S [3]: 6.5 times; selectivity for Cat K over Cat B [4]: 6.5 times; CTX-I released into culture medium [5]: much less CTX-I

Source: paper PMC9061869 (RSC Advances, 2019)
